# Experimental data from different studies.
# Each line is one published result; the experiments were not run side by side.
# Method: competition with immobilised ligand
# RPS6KA6 N-terminal kinase domain: Ribosomal protein S6 kinase alpha-6, N-terminal kinase domain (RPS6KA6, Homo sapiens, UniProt Q9UK32)
# RPS6KA6 C-terminal kinase domain: Ribosomal protein S6 kinase alpha-6, C-terminal kinase domain (RPS6KA6, Homo sapiens, UniProt Q9UK32)
Structure (SMILES),target,effect on,concentration,remaining binding [%]
O=C(c1ccc(Nc2ncc(Cl)c(-c3ccc(Cl)s3)n2)cc1)N1CCC(N2CCCC2)CC1,RPS6KA6 N-terminal kinase domain,binding,1 µM,41
CN(c1nccc(-c2cnn3ncccc23)n1)C1CC1,RPS6KA6 N-terminal kinase domain,binding,1 µM,83
COc1cnc(Nc2cccc(S(N)(=O)=O)c2)nc1N1CCN(c2ccccc2)C(=O)C1,RPS6KA6 N-terminal kinase domain,binding,1 µM,79
c1cncc(-c2cccc(Nc3nccc(NC4CCCCC4)n3)c2)c1,RPS6KA6 C-terminal kinase domain,binding,10 µM,87
O=C(NCCCN1CCOCC1)c1ccc(Nc2nccc(-c3cc4ccccc4s3)n2)cc1,RPS6KA6 N-terminal kinase domain,binding,1 µM,67
FC(F)(F)Oc1cccc(-c2cnc3ccc(-c4ccncc4)nn23)c1,RPS6KA6 N-terminal kinase domain,binding,5 µM,64
NS(=O)(=O)c1cc(NC(=O)C2(c3ccccc3Cl)CC2)ccc1Oc1cccc(Cl)c1,RPS6KA6 C-terminal kinase domain,cell-free assay,1 µM,96
COc1ncc2cc3ccccc3nc2c1C#N,RPS6KA6 N-terminal kinase domain,cell-free assay,5 µM,100
COc1ccnn2ncc(-c3ccnc(N(C)C)n3)c12,RPS6KA6 C-terminal kinase domain,binding,1 µM,100
C[C@@H]1CN(c2cc(-c3nn(C)c4ccc(OC5(C)CC5)cc34)ncn2)C[C@H](C)O1,RPS6KA6 C-terminal kinase domain,cell-free assay,1 µM,79
O=C(c1ccc(Nc2nccc(-c3cc4ccccc4s3)n2)cc1)N1CCC(N2CCCC2)CC1,RPS6KA6 C-terminal kinase domain,binding,1 µM,63
Nc1ncc2c(n1)-c1c([nH]c3ccc(C#CC4CC4)cc13)CCCC2,RPS6KA6 C-terminal kinase domain,binding,1 µM,91
Cc1cnc(Nc2ccc(C(=O)N3CCC(N4CCCC4)CC3)cc2)nc1-c1cc2ccccc2s1,RPS6KA6 C-terminal kinase domain,binding,1 µM,72
CN(C)C(=O)Cn1cc(-c2nc(C3(c4ccc(-c5cnc(N)nc5)cc4)CC3)no2)cn1,RPS6KA6 N-terminal kinase domain,cell-free assay,1 µM,83
O=C(c1ccc(Nc2ncc(Cl)c(-c3cc4ccccc4s3)n2)cc1)N1CCC(N2CCCC2)CC1,RPS6KA6 N-terminal kinase domain,binding,1 µM,46
CN(C)c1nccc(-c2cnn3ncccc23)n1,RPS6KA6 C-terminal kinase domain,binding,1 µM,100
O=C(O)c1cc(-c2ccc(C3CCNCC3)cc2)c2ccc(-c3ccc(C(F)(F)F)cc3)cc2c1,RPS6KA6 N-terminal kinase domain,cell-free assay,1 µM,100
CNC(=O)[C@@H]1CC[C@@H](n2c(-c3ccc4cnccc4c3)nc3ccc(C(=O)NCc4cccc(C(N)=O)c4)cc32)C1,RPS6KA6 N-terminal kinase domain,binding,1 µM,100
CN(C)c1nccc(-c2cnc3ncccn23)n1,RPS6KA6 C-terminal kinase domain,binding,1 µM,90
O=C(Nc1c[nH]nc1C(=O)NC1CCNCC1)c1cc(F)cc(F)c1,RPS6KA6 N-terminal kinase domain,binding,1 µM,94
COc1ccc2c(c1)O[C@@H](c1ccc(OC)c(OC)c1)C[C@H]2NC(=O)C1(c2ccc3c(c2)OC(F)(F)O3)CC1,RPS6KA6 N-terminal kinase domain,cell-free assay,1 µM,84
COc1cnc(Nc2cccc(S(N)(=O)=O)c2)nc1N1CCN(c2ccccc2)CC1,RPS6KA6 C-terminal kinase domain,binding,1 µM,69
CCN1CCN(Cc2ccc(C(=O)Nc3ccc(C)c(Oc4ccc5c(c4)CC(=O)N5)c3)cc2C(F)(F)F)CC1,RPS6KA6 C-terminal kinase domain,binding,1 µM,89
COc1cc(-c2cn(C3CCc4ccccc4N(CC(F)(F)F)C3=O)nn2)ccc1-n1ccc(C)n1 (stereo not shown),RPS6KA6 N-terminal kinase domain,cell-free assay,1 µM,81
O=C(NCCCN1CCOCC1)c1ccc(Nc2ncc(Cl)c(-c3ccc(Cl)s3)n2)cc1,RPS6KA6 C-terminal kinase domain,binding,1 µM,85
CC1CCCN1c1nccc(-c2cnn3ncccc23)n1 (stereo not shown),RPS6KA6 N-terminal kinase domain,binding,1 µM,99
O=C(NCC1CCOCC1)c1n[nH]cc1NC(=O)c1c(F)cccc1F,RPS6KA6 C-terminal kinase domain,binding,1 µM,99
O=C1NC(c2ccccn2)Sc2ccccc21 (stereo not shown),RPS6KA6 N-terminal kinase domain,cell-free assay,1 µM,96
N[C@@H]1CCN(c2nccc(-c3cnn4ncccc34)n2)C1,RPS6KA6 N-terminal kinase domain,binding,1 µM,100
CCS(=O)(=O)c1cc2cc(C[C@@](O)(CC(C)(C)c3ccc(F)cc3C(N)=O)C(F)(F)F)[nH]c2cn1,RPS6KA6 N-terminal kinase domain,cell-free assay,1 µM,100
Cc1cnn2ncc(-c3ccnc(N(C)C)n3)c2c1,RPS6KA6 C-terminal kinase domain,binding,1 µM,100
